Assay outcomes: PubChem, several laboratories
Sampled rows, rich in hits. Any-hit rate of the full collection: about 1.2%.
CRFBP-R2 agonist – agonists of CRF-BP/CRF-R2 complex, primary screen, cell-based, HEK293, calcium dye fluorescence, uHTS; actives 0.46% (n = 350,000); activation, % at 13.2 µM; AID 588473, 2011; calcium dye fluorescence (FLIPR); percent of saturating CRF peptide response;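 active = activation of at least 50%, plus an integration ratio under a set limit after plate pattern correction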;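 note: plate controls were neutral control wells without compound for no effect and CRF at EC100 for full effect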
CRFBP-R2 block – antagonists of CRF-BP/CRF-R2 complex, primary screen, cell-based, HEK293, calcium dye fluorescence, uHTS; inhibition, % at 11.8 µM; AID 588475, 2011; actives 0.59% (n = 350,000); CRF-induced calcium fluorescence;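 active = inhibition of the ligand-induced calcium signal above about 50% at the single tested concentration, limit read from the data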
TRPN1 ag – zebrafish TRPN1 channel agonists, primary screen, cell-based, HEK293, calcium fluorescence. transient receptor potential cation channel N1 (TRPN1/NompC), Danio rerio. HEK293 zebrafish TRPN1-YFP, Fluo-8 calcium fluorescence; 100% = response to 87 µM carbachol. activation, % at 3 µM. actives 0.18% (n = 220,000). AID 1424, 2008;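 active = activation above its plate's cutoff, the mean activation of test wells on that plate plus 3 SD, cut at about 19% in these data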;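 note: 0% = DMSO alone and 100% = 87 µM carbachol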
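Material: zebrafish TRPN1-YFP in HEK293 cells. Doses: one dose of 3 µM, 0.3% DMSO. Incubation: dye 1 h 37 °C plus 30 min RT. Measured by: intracellular calcium fluorescence with Fluo-8.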
TRPML3 ag – human TRPML3 channel agonists, primary screen, cell-based, HEK293 TRPML3-YFP, Fluo-8 calcium fluorescence, 3 µM; Mucolipin-3 (Homo sapiens), Q8TDD5; 100% = the carbachol control signal; activation, % at 3 µM; actives 0.29% (n = 220,000);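 active = activation above its plate's cutoff, the mean activation of the plate's test wells plus 3 SD, cut at about 12% in these data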;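 note: 0% = DMSO only wells and 100% = carbachol wells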
Target sequence (Q8TDD5 whole entry, looked up): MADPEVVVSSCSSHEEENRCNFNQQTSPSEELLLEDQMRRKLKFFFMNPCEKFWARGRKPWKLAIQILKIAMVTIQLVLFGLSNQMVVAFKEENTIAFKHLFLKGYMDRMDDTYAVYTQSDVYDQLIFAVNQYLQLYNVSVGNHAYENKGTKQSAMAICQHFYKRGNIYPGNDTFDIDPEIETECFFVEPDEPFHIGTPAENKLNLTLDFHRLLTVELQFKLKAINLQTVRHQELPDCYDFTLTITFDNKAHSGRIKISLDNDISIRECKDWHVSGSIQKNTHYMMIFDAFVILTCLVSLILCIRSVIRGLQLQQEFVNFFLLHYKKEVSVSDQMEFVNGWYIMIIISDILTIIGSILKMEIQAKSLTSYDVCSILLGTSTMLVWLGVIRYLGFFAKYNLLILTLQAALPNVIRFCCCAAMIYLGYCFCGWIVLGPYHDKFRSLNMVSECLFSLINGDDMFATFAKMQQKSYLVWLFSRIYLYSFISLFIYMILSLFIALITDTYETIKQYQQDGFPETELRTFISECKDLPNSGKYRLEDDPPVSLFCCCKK
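Material: HEK293 cells stably carrying human TRPML3-YFP; compound dosing: single dose, 3 µM final nominal compound, 0.3% DMSO final; incubation: 1-h 37 °C dye load, 5-s basal, 120-s post-compound reads; technique: Fluo-8 intracellular calcium fluorescence, excitation 470-495 nm, emission 515-575 nm; read-out basis: percent activation from peak-to-basal fluorescence ratio, scaled between DMSO and carbachol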
The depositor's hits bear a star; nt = not tested or not shown.

SMILES	CRFBP-R2 agonist	CRFBP-R2 block	TRPN1 ag	TRPML3 ag
COc1ccc(S(=O)(=O)Nc2nc3ccccc3nc2NCc2ccc3c(c2)OCO3)cc1	-1	57*	1	1
Cc1cccc(C(=O)Oc2ccc(/C=N/NC(=O)c3ccccc3O)cc2)c1	3	5	-1	0
COc1cc2c(cc1OC)C(c1cccc(Br)c1)NC(=O)C2 (stereo not given)	-2	1	nt	nt
O/C(=C\c1nc2ccccc2[nH]1)c1cccs1	21	-15	nt	nt
Cc1ccc(NC(=O)C2=NNC(=O)CC2)cc1F	1	-3	0	0
Cc1ccc(NC(=O)c2sccc2SCc2cccc(C(F)(F)F)c2)cc1	2	-40	1	1
CC(C)(C)C(=O)c1sc2nc(-c3cccs3)cc(C(F)(F)F)c2c1N	83*	-32	1	1
S=C(NCCCc1ccccc1)Nc1ccccc1Cl	6	31	145*	2
CCOC(=O)N1CCN(C(=O)c2c[nH]c3ccc(S(=O)(=O)N(C)c4cccc(C)c4)cc3c2=O)CC1	82*	-62	nt	nt
CN1/C(=C\C(=O)Nc2ccc(Cl)cc2)C(C)(C)c2ccccc21	0	-16	1	1
O=C(CC(NS(=O)(=O)c1ccc(Cl)cc1)c1ccco1)NCc1ccco1 (stereo not given)	1	-1	-2	-1
CN(C)CCNc1ncnc2sc(-c3ccccc3)cc12	-1	4	nt	nt
CCOC(=O)C1=NN(c2ccc(F)cc2)C2=NC(C)=C(C(=O)OC)C(c3cccs3)N12 (stereo not given)	3	-17	-1	1
Cc1ccc2c(cnn2C(=O)CCC(=O)N2CCCCC2)c1	-2	71*	nt	nt
Cc1cnc(C(=O)OCC(=O)N2c3ccccc3NC(=O)C2(C)C)cn1	-2	7	2	0
COc1ccc(C2=NOC(Cn3nc(C(=O)NCC4CC4)cc3-c3ccccc3)C2)cc1 (stereo not given)	-2	3	nt	nt
Cc1cc2nccc(-c3ccccn3)n2n1	-2	5	0	1
O=C(OCCN1C(=O)c2ccccc2C1=O)c1cc(S(=O)(=O)N2CCOCC2)ccc1F	2	-21	-3	0
CN1/C(=C\C=C(C#N)C#N)C(C)(C)c2ccccc21	84*	-81	2	0
O=C(COCc1cc(-c2ccc3c(c2)OCO3)on1)N1CCN(c2cccc(C(F)(F)F)c2)CC1	5	-6	nt	nt
Cc1onc(-c2ccccc2)c1C(=O)NNC(=S)NC(=O)c1ccc2c(c1)OCO2	86*	-22	23*	23*
CC1CCN(C(=O)c2ncn3c2c(=O)[nH]c2ccccc23)CC1	0	-23	nt	nt
O=C1C2C3C=CC(C3)C2C(=O)N1c1cccc(N2C(=O)C3C4C=CC(C4)C3C2=O)n1 (stereo not given)	73*	-91	-1	0
CC(=O)Nc1sc(N/N=C/c2ccccc2)nc1-c1ccc(C)cc1	0	6	0	0
Cc1noc(NS(=O)(=O)c2ccc(NC(=O)CS(=O)(=O)c3ccccc3)cc2)c1C	-5	60*	1	1
SMILES	CRFBP-R2 agonist	CRFBP-R2 block	TRPN1 ag	TRPML3 ag
COc1ccc(CN2CCC(CO)(CCOc3ccccc3)CC2)cc1C	3	88*	1	2
COc1ccc(NS(=O)(=O)c2ccc(O)c(NC(=O)c3cc4c(C)nn(-c5ccc(F)cc5)c4s3)c2)cc1	93*	-77	0	0
O=C(CCn1nnc2ccccc21)N1CCN(c2ccccc2)CC1	1	95*	-1	-1
CC(C)(C)C(=O)NC(=S)NNC(=O)c1ccc(Cl)cc1Cl	129*	-15	171*	103*
COc1ccc(-c2oc3cccnc3c2C#CCO)cc1	-1	13	nt	nt
O=C(COc1ccc(F)cc1)N(Cc1cccs1)C1CCS(=O)(=O)C1 (stereo not given)	66*	-62	nt	nt
C/C(=N\NC(=O)C(C)Oc1ccc([N+](=O)[O-])cc1)c1ccccn1 (stereo not given)	0	55*	0	0
O=C1/C(=C\c2ccc(O)c(O)c2)C(c2ccccc2)=NN1c1ccccc1	0	-15	3	1
